Results from ChEMBL document CHEMBL2380254, “Optimization of tocotrienols as antiproliferative and antimigratory leads” (Eur J Med Chem, 2013).

Tests used:
Format in all cases: functional
A549 = test: Growth inhibition of human A549/ATCC cells after 48 hrs by sulforhodamine B assay; conditions: A549, 48 h
Outline: (§1)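 NCI-60 screen: cells in RPMI 1640 with 5% FBS and 2 mM glutamine, 5000–40,000 cells/well, preincubated 24 h. Five concentrations (10-fold dilutions; 100 to 0.001 µM) applied for 48 h at 37 °C. TCA fixation, SRB stain, absorbance at 515 nm. Time-zero plates included; GI50 where 100×(T−T0)/(C−T0)=50.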

OVCAR-8 = test: Growth inhibition of human OVCAR8 cells assessed as cell growth at 10 uM after 48 hrs by sulforhodamine B assay; conditions: OVCAR-8, 48 h, read-out: Activity
Outline: (§2)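 Single-dose NCI-60 screen: adherent cells in RPMI 1640 with 5% FBS were exposed to 10 µM for 48 h at 37 °C after a 24 h preincubation. They were fixed in situ with cold TCA (10% final), stained with 0.4% SRB in 1% acetic acid, solubilized in 10 mM Tris base, and read at 515 nm. Percent growth was taken relative to time-zero and control plates.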

LOX IMVI = test: Growth inhibition of human LOXIMVI cells after 48 hrs by sulforhodamine B assay; outline: as §1
HCT-15 = test: Growth inhibition of human HCT15 cells assessed as cell growth at 10 uM after 48 hrs by sulforhodamine B assay; conditions: HCT-15, 48 h, read-out: Activity
Outline: (§3)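 NCI-60 single-dose screen at 10 µM: cells in RPMI 1640 with 5% FBS, preincubated 24 h, then exposed 48 h at 37 °C. TCA fixation (16% final for suspension cells), SRB staining, absorbance 515 nm. Percent growth relative to time-zero and untreated control plates; negative values indicate cell kill.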

CAKI-1 = test: Growth inhibition of human CAKI-1 cells assessed as cell growth at 10 uM after 48 hrs by sulforhodamine B assay; conditions: CAKI-1, 48 h, read-out: Activity; outline: as §3
BT-549 = test: Growth inhibition of human BT549 cells assessed as cell growth at 10 uM after 48 hrs by sulforhodamine B assay; conditions: BT-549, 48 h, read-out: Activity; outline: as §3
OVCAR-3 = test: Growth inhibition of human OVCAR3 cells after 48 hrs by sulforhodamine B assay; conditions: OVCAR-3, 48 h
Outline: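 NCI-60 panel cells grown in RPMI 1640 with 5% FBS and 2 mM L-glutamine, seeded at 5000–40,000 cells/well and preincubated 24 h. Five 10-fold dilutions (0.001–100 µM) from DMSO stocks were added for 48 h at 37 °C. Adherent cells were fixed with cold TCA (10% final) for 60 min at 4 °C, stained with 0.4% SRB, and read at 515 nm. GI50 was set where 100×(T−T0)/(C−T0)=50.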

HOP-92 = test: Growth inhibition of human HOP92 cells assessed as cell growth at 10 uM after 48 hrs by sulforhodamine B assay; conditions: HOP-92, 48 h, read-out: Activity; outline: as §3
HCT-116 = test: Growth inhibition of human HCT116 cells after 48 hrs by sulforhodamine B assay; conditions: HCT-116, 48 h; outline: as §1
COLO 205 = test: Growth inhibition of human COLO205 cells after 48 hrs by sulforhodamine B assay; conditions: COLO 205, 48 h; outline: as §1
TK-10 = test: Growth inhibition of human TK10 cells after 48 hrs by sulforhodamine B assay; conditions: TK-10, 48 h
Outline: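 NCI-60 five-dose screen. Cells were grown in RPMI 1640 with 5% FBS and 2 mM L-glutamine, plated at 5000–40,000 cells/well and incubated 24 h before dosing, with T0 plates TCA-fixed. DMSO stocks were diluted to doses of […] and exposed 48 h at 37 °C, 5% CO2. Cells were fixed with cold TCA (final 10%, 60 min, 4 °C), stained with 0.4% SRB in 1% acetic acid for 10 min, solubilized in 10 mM trizma base and read at 515 nm. GI50 is where 100×(T−T0)/(C−T0)=50.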

IGROV-1 = test: Growth inhibition of human IGROV1 cells after 48 hrs by sulforhodamine B assay; conditions: IGROV-1, 48 h; outline: as §1
SK-MEL-5 = test: Growth inhibition of human SK-MEL-5 cells assessed as cell growth at 10 uM after 48 hrs by sulforhodamine B assay; conditions: SK-MEL-5, 48 h, read-out: Activity; outline: as §2
KM12 = test: Growth inhibition of human KM12 cells after 48 hrs by sulforhodamine B assay; conditions: KM12, 48 h; outline: as §1
NCI-H23 = test: Growth inhibition of human NCI-H23 cells assessed as cell growth at 10 uM after 48 hrs by sulforhodamine B assay; conditions: NCI-H23, 48 h, read-out: Activity; outline: as §2
MDA-MB-231 = test: Growth inhibition of human MDA-MB-231 cells assessed as cell growth at 10 uM after 48 hrs by sulforhodamine B assay; conditions: MDA-MB-231, 48 h, read-out: Activity; outline: as §2
DU-145 = test: Growth inhibition of human DU145 cells after 48 hrs by sulforhodamine B assay; conditions: DU-145, 48 h; outline: as §1
SR = test: Growth inhibition of human SR cells assessed as cell growth at 10 uM after 48 hrs by sulforhodamine B assay; conditions: read-out: Activity
Outline: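 Suspension line in RPMI 1640 with 5% FBS, single 10 µM dose for 48 h. Settled cells were fixed with TCA (final 16%), then SRB-stained and read at 515 nm. Percent growth was taken versus T0 and control; negative values denote cytotoxicity.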

OVCAR-4 = test: Growth inhibition of human OVCAR4 cells assessed as cell growth at 10 uM after 48 hrs by sulforhodamine B assay; conditions: OVCAR-4, 48 h, read-out: Activity; outline: as §2
SW-620 = test: Growth inhibition of human SW620 cells assessed as cell growth at 10 uM after 48 hrs by sulforhodamine B assay; conditions: SW-620, 48 h, read-out: Activity
Outline: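 Single-dose NCI-60 test at 10 µM. Cells were grown in RPMI 1640 with 5% FBS and 2 mM L-glutamine, preincubated 24 h, with T0 plates TCA-fixed. Exposure was 48 h at 37 °C, 5% CO2. Cells were fixed with cold TCA (final 10%, 4 °C, 60 min), stained with SRB and read at 515 nm. Percent growth was taken relative to T0 and untreated control; negative values denote cell kill.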

CCRF-CEM = test: Growth inhibition of human CCRF-CEM cells assessed as cell growth at 10 uM after 48 hrs by sulforhodamine B assay; conditions: read-out: Activity; outline: as §3
RXF 393 = test: Growth inhibition of human RXF393 cells assessed as cell growth at 10 uM after 48 hrs by sulforhodamine B assay; conditions: RXF 393, 48 h, read-out: Activity; outline: as §2
SK-MEL-2 = test: Growth inhibition of human SK-MEL-2 cells assessed as cell growth at 10 uM after 48 hrs by sulforhodamine B assay; conditions: SK-MEL-2, 48 h, read-out: Activity; outline: as §2
[1] = Growth inhibition of human HCC2998 cells assessed as cell growth at 10 uM after 48 hrs by sulforhodamine B assay; conditions: HCC 2998, 48 h, read-out: Activity; outline: as §3

SMILES	GI50 (A549)	growth at 10 µM (OVCAR-8)	GI50 (LOX IMVI)	growth at 10 µM (HCT-15)	growth at 10 µM (CAKI-1)	GI50 (OVCAR-3)	GI50 (HCT-116)	GI50 (COLO 205)	GI50 (TK-10)	GI50 (IGROV-1)	growth at 10 µM (SK-MEL-5)	GI50 (KM12)	growth at 10 µM (NCI-H23)	growth at 10 µM (MDA-MB-231)	GI50 (DU-145)	growth at 10 µM (SR)	growth at 10 µM (OVCAR-4)	growth at 10 µM (SW-620)	growth at 10 µM (CCRF-CEM)	growth at 10 µM (RXF 393)	also measured
CC(C)=CCC/C(C)=C/CC/C(C)=C/CC[C@]1(C)CCc2c3c(cc(C)c2O1)OCN(CCCO)C3	1890 nM	-77.7%	1690 nM	0.85%	60.4%	2110 nM	1790 nM	1980 nM	2060 nM	1810 nM	57.5%	2100 nM	51.9%	10.6%	1900 nM	-32.1%	-46.5%	-92.1%	28.6%	-90.5%	growth at 10 µM (BT-549): 92%; growth at 10 µM (HOP-92): 63.1%; growth at 10 µM (SK-MEL-2): 107%; growth at 10 µM [1]: -82.9%
CC(C)=CCC/C(C)=C/CC/C(C)=C/CC[C@]1(C)CCc2c3c(c(C)c(C)c2O1)OCN(CCCCCCCCO)C3	2500 nM	72.1%	3290 nM	75.3%	31.3%	2790 nM	2950 nM	2780 nM	3410 nM	2880 nM	83.7%	2930 nM	56.1%	40.7%	2980 nM	-37.8%	57.9%	10.1%	10.4%	-10.7%	growth at 10 µM (BT-549): 109%; growth at 10 µM (SK-MEL-2): 71.7%; growth at 10 µM [1]: -87%
CC(C)=CCC/C(C)=C/CC/C(C)=C/CC[C@]1(C)CCc2c3c(cc(C)c2O1)OCN(CCCCCCCCO)C3	616 nM	-51.9%	622 nM	-10.9%	-79.7%	811 nM	597 nM	886 nM	4640 nM	1340 nM	19.1%	784 nM	-20.7%	-69.6%	1080 nM	-53.3%	-98.9%	-46%	-29.7%	-97.1%	growth at 10 µM (SK-MEL-2): -52%; growth at 10 µM [1]: -90.9%
CC(C)=CCC/C(C)=C/CC/C(C)=C/CC[C@]1(C)CCc2c3c(cc(C)c2O1)OCN(CCCCO)C3	15500 nM	-13.3%	11300 nM	-53.9%	34%	17200 nM	16000 nM	3050 nM	15400 nM	14800 nM	37.1%	11900 nM	54.8%	-48.2%	16700 nM	-40.9%	-94.8%	-79.7%	-0.6%	-96.3%	growth at 10 µM (BT-549): 88.2%; growth at 10 µM [1]: -88.7%
CC(C)=CCC/C(C)=C/CC/C(C)=C/CC[C@]1(C)CCc2c3c(cc(C)c2O1)OCN(CCCCCCO)C3	607 nM	-62.8%	636 nM	5.75%	-72.8%	702 nM	659 nM	717 nM	2540 nM	1280 nM	20.9%	609 nM	-22.3%	-28.4%	1000 nM	-38%	-95.5%	-66.3%	-20.6%	-95.6%	growth at 10 µM (BT-549): 41.6%; growth at 10 µM (SK-MEL-2): 62.4%; growth at 10 µM [1]: -89.1%
CC(C)=CCC/C(C)=C/CC/C(C)=C/CC[C@]1(C)CCc2c3c(c(C)c(C)c2O1)OCN(CCCCCCO)C3	3090 nM	49.9%	2830 nM	38.4%	47%	2820 nM	2870 nM	2830 nM	3010 nM	2690 nM	95.2%	2840 nM	47%	9.83%	2960 nM	-34.8%	3.51%	-29.4%	5.83%	22.4%	growth at 10 µM (BT-549): 119%; growth at 10 µM (SK-MEL-2): 91.8%; growth at 10 µM [1]: -63.7%
